The values that follow come from ChEMBL document CHEMBL1770104, “Design, synthesis and antifungal activities of novel pyrrole alkaloid analogs” (Eur J Med Chem, 2011).

For experiment [1], the system named is Alternaria solani. The experiment in a line: Antimicrobial activity against Alternaria solani at 50 ug/mL by mycelium growth rate method. The class given is functional. Put shortly:
(§1)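 Mycelium growth-rate assay with anthranilamide and fenpiclonil as controls. Colony diameter is measured once the mycelia have grown completely, and the inhibition rate is calculated from the diameters by formula.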

Experiment [2] relates to Fusarium graminearum. The experiment in a line: Antimicrobial activity against Gibberella zeae at 50 ug/mL by mycelium growth rate method. The class given is functional. The method in brief:
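Mycelium growth rate assay with anthranilamide and fenpiclonil as controls. Once mycelia had grown completely, the mycelial diameter was measured and the inhibition rate was calculated from it by formula.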

Experiment [3] has as its system Mycosphaerella arachidis. The experiment in a line: Antimicrobial activity against Cercospora arachidicola at 50 ug/mL by mycelium growth rate method. The class given is functional. The method in brief: as §1
Experiment [4] deals with Fusarium. The experiment in a line: Antimicrobial activity against Fusarium […] at 50 ug/mL by mycelium growth rate method. Type of experiment: functional. Put shortly:
as §1

Experiment [5] relates to Botryosphaeria berengeriana. The experiment in a line: Antimicrobial activity against Physalospora piricola at 50 ug/mL by mycelium growth rate method. The class given is functional. The method in brief:
as §1

In experiment [6] the test system is Alternaria solani. The experiment in a line: Antimicrobial activity against Alternaria solani by mycelium growth rate method. The class given is functional, organism-based. The method in brief: as §1
For experiment [7], the system named is Fusarium. The experiment in a line: Antimicrobial activity against Fusarium […] by mycelium growth rate method. The class given is functional, organism-based. The method in brief: as §1
The subject of experiment [8] is Botryosphaeria berengeriana. The experiment in a line: Antimicrobial activity against Physalospora piricola by mycelium growth rate method. The class given is functional, organism-based. The method in brief:
as §1

The test system of experiment [9] is Fusarium graminearum. The experiment in a line: Antimicrobial activity against Gibberella zeae by mycelium growth rate method. Type of experiment: functional, organism-based.
For experiment [10], the system named is Mycosphaerella arachidis. The experiment in a line: Antimicrobial activity against Cercospora arachidicola by mycelium growth rate method. The class given is functional, organism-based. The method in brief: as §1

The inhibition is the relative decrease from the control value, in per cent. One may read the EC50 as the concentration at which the effect is half-maximal. The low end stands for greater potency, the high end for weaker potency.

Each structure is given as a SMILES string. Converted amounts (≈) assume the structure as drawn.

As for `N#Cc1cccc(CONC(=O)c2cc(Br)c(Br)[nH]2)c1`, the inhibition at 50 µg/mL worked out at 21.1% in the experiment on Alternaria solani [1]; 8.8% with Fusarium graminearum [2]; 35.7% in the experiment with Mycosphaerella arachidis [3]; 18% with Fusarium [4]; 25.3% in experiment [5].
For `N#Cc1ccc(CONC(=O)c2cc(Br)c(Br)[nH]2)cc1`, the inhibition at 50 µg/mL was 31.6% in the experiment on Alternaria solani [1]; 20.6% in the experiment on Fusarium graminearum [2]; 35% with Mycosphaerella arachidis [3]; 19% in the experiment on Fusarium [4]; 48.1% in experiment [5].
For the compound `O=C(NOCc1ccc([N+](=O)[O-])cc1)c1cc(Br)c(Br)[nH]1`, the inhibition at 50 µg/mL with Alternaria solani [1] came to 26.7%; in the experiment on Fusarium graminearum [2], 13%; with Mycosphaerella arachidis [3] it was 18.8%; in the experiment on Fusarium [4], 17.6%; in [5] it was 16.7%.
For `CO/C=C(/C(=O)OC)c1ccccc1CONC(=O)c1cc(Br)c(Br)[nH]1`, in that order: 52.4%, 0%, 26.7%, 6.7% and 13.6%.
As for `C#CCOc1ccc(CONC(=O)c2ccc[nH]2)cc1OC`, the EC50 is > 50 µg/mL with Alternaria solani [6]; > 50 µg/mL in the experiment with Fusarium [7]; 4.5 µg/mL (≈ 15 µM) in experiment [8]; > 50 µg/mL in the experiment with Fusarium graminearum [9]; > 50 µg/mL in the experiment with Mycosphaerella arachidis [10]. Besides, the inhibition at 50 µg/mL was determined as 35.3% in the experiment with Alternaria solani [1]; 9.1% in the experiment with Fusarium graminearum [2]; 20% in the experiment on Mycosphaerella arachidis [3]; 16.7% in the experiment with Fusarium [4]; 100% in [5].
Turning to `O=C(NOCc1ccc(F)cc1)c1ccc[nH]1`, the inhibition at 50 µg/mL in the experiment with Alternaria solani [1] was 0%; in the experiment with Fusarium graminearum [2], 7%; with Mycosphaerella arachidis [3] it was 12%; in the experiment on Fusarium [4], 0%; in [5] it was 6.2%.
Regarding `CO/C=C(/C(=O)OC)c1ccccc1CONC(=O)c1ccc[nH]1`, the inhibition at 50 µg/mL in the experiment on Alternaria solani [1] stood at 0%; in the experiment with Fusarium graminearum [2], 8.5%; with Mycosphaerella arachidis [3], 13.3%; with Fusarium [4] it was 0%; in [5] it was 16.1%.
For the compound `C#CCOc1ccc(CONC(=O)c2[nH]c(Br)c(Br)c2Br)cc1OC`, the inhibition at 50 µg/mL with Alternaria solani [1] turned out to be 11.8%; with Fusarium graminearum [2] it was 9.1%; with Mycosphaerella arachidis [3], 33.3%; in the experiment on Fusarium [4], 22.2%; in experiment [5], 25.8%.
For `O=C(NOCc1ccc(F)cc1)c1[nH]c(Br)c(Br)c1Br`, in that order: 19.2%, 15.5%, 28%, 8.3% and 18.5%.
For `CO/C=C(/C(=O)OC)c1ccccc1CONC(=O)c1[nH]c(Br)c(Br)c1Br`, in that order: 5.9%, 13.6%, 26.7%, 27.8% and 25%.
On the same counts, the results for `C#CCOc1ccc(CONC(=O)c2cc(Cl)c(Cl)[nH]2)cc1OC` are 42.3%, 21.1%, 44%, 0% and 6.2%.
Turning to `O=C(NOCc1ccc(F)cc1)c1cc(Cl)c(Cl)[nH]1`, the inhibition at 50 µg/mL in the experiment with Alternaria solani [1] was determined as 30.8%; in the experiment with Fusarium graminearum [2] it was 19.5%; in the experiment on Mycosphaerella arachidis [3] it was 16%; with Fusarium [4], 22.2%; in experiment [5] it was 18.5%.
For `CO/C=C(/C(=O)OC)c1ccccc1CONC(=O)c1cc(Cl)c(Cl)[nH]1`, in that order: 42.3%, 21.1%, 40%, 8.3% and 24.7%.
On the same counts, the results for `C#CCOc1ccc(CON(C)C(=O)c2ccc[nH]2)cc1OC` are 13.3%, 0%, 19.2%, 31.6% and 5.8%.
On the same counts, the results for `C#CCOc1ccc(CON(C)C(=O)c2cccn2C)cc1OC` are 16.7%, 20%, 7.7%, 31.6% and 6%.
Regarding `C#CCOc1ccc(CONC(=O)c2cc(Br)c(Br)[nH]2)cc1OC`, the concentration for a half-maximal effect (EC50) is 20 µg/mL (≈ 43.7 µM) in the experiment with Alternaria solani [6]; > 50 µg/mL in the experiment on Fusarium [7]; 9.78 µg/mL (≈ 21.3 µM) in experiment [8]; > 50 µg/mL in the experiment on Fusarium graminearum [9]; 24.4 µg/mL (≈ 53.2 µM) in the experiment with Mycosphaerella arachidis [10]. The inhibition at 50 µg/mL is 64.9% in the experiment with Alternaria solani [1]; 8.7% with Fusarium graminearum [2]; 56.3% with Mycosphaerella arachidis [3]; 47.1% with Fusarium [4]; 90% in experiment [5].
On to `COc1ccc(CONC(=O)c2cc(Br)c(Br)[nH]2)cc1OC`, for which the inhibition at 50 µg/mL in the experiment with Alternaria solani [1] amounted to 73.3%; with Fusarium graminearum [2] it was 4.6%; in the experiment with Mycosphaerella arachidis [3], 60%; in the experiment with Fusarium [4] it was 41.2%; in experiment [5], 50%.
For `O=C(NOCc1ccc2c(c1)OCO2)c1cc(Br)c(Br)[nH]1`, in that order: 31.6%, 14.7%, 75%, 23.8% and 18.5%.
On the same counts, the results for `O=C(NOCc1ccccc1)c1cc(Br)c(Br)[nH]1` are 66.7%, 9.1%, 53.3%, 40% and 40.9%.
On the same counts, the results for `O=C(NOCc1ccccc1F)c1cc(Br)c(Br)[nH]1` are 76.2%, 18.2%, 50.3%, 41.2% and 27.3%.
As to `O=C(NOCc1cccc(F)c1)c1cc(Br)c(Br)[nH]1`, the inhibition at 50 µg/mL with Alternaria solani [1] amounted to 61.9%; with Fusarium graminearum [2], 4.5%; in the experiment on Mycosphaerella arachidis [3] it was 54%; in the experiment with Fusarium [4], 40.8%; in [5] it was 40.9%.
For `O=C(NOCc1ccc(F)cc1)c1cc(Br)c(Br)[nH]1`, in that order: 66.5%, 21.7%, 62.5%, 58% and 55.1%.
For `O=C(NOCc1ccccc1Cl)c1cc(Br)c(Br)[nH]1`, in that order: 19%, 13.6%, 20%, 0% and 13.4%.
For `O=C(NOCc1cccc(Cl)c1)c1cc(Br)c(Br)[nH]1`, in that order: 66.7%, 17.4%, 80%, 47% and 38.9%.
As for `O=C(NOCc1ccc(Cl)nc1)c1cc(Br)c(Br)[nH]1`, the inhibition at 50 µg/mL turned out to be 5.3% in the experiment on Alternaria solani [1]; 0% with Fusarium graminearum [2]; 28.6% with Mycosphaerella arachidis [3]; 23.8% with Fusarium [4]; 37% in experiment [5].
For `O=C(NOCc1ccc(Cl)cc1Cl)c1cc(Br)c(Br)[nH]1`, in that order: 21.1%, 11.8%, 35.7%, 33.3% and 33.3%.
For `O=C(NOCc1ccc(Cl)c(Cl)c1)c1cc(Br)c(Br)[nH]1`, in that order: 40%, 17.4%, 43.8%, 23.5% and 27.8%.
As for `O=C(NOCc1ccc(Br)cc1)c1cc(Br)c(Br)[nH]1`, the inhibition at 50 µg/mL was found to be 31.6% in the experiment with Alternaria solani [1]; 2.9% in the experiment with Fusarium graminearum [2]; 50% with Mycosphaerella arachidis [3]; 4.8% in the experiment with Fusarium [4]; 33.3% in experiment [5].
As for `N#Cc1ccccc1CONC(=O)c1cc(Br)c(Br)[nH]1`, the inhibition at 50 µg/mL in the experiment with Alternaria solani [1] worked out at 10.5%; in the experiment on Fusarium graminearum [2], 14.7%; in the experiment on Mycosphaerella arachidis [3], 14.3%; with Fusarium [4] it was 14%; in experiment [5], 14.8%.
On the same counts, the results for `NC(=O)c1ccccc1N` [ANTHRANILAMIDE] are 42.3%, 38%, 52%, 27.8% and 43.2%.
For `N#Cc1c[nH]cc1-c1cccc(Cl)c1Cl` [FENPICLONIL], the EC50 in the experiment on Alternaria solani [6] is 0.55 µg/mL (≈ 2.32 µM); in the experiment on Fusarium [7], > 50 µg/mL; in experiment [8] it was 0.8 µg/mL (≈ 3.37 µM); in the experiment with Fusarium graminearum [9] it was 1.71 µg/mL (≈ 7.21 µM); in the experiment on Mycosphaerella arachidis [10], 0.38 µg/mL (≈ 1.6 µM). The inhibition at 50 µg/mL in the experiment with Alternaria solani [1] is 100%; in the experiment with Fusarium graminearum [2], 100%; in the experiment on Mycosphaerella arachidis [3] it was 100%; with Fusarium [4], 18%; in experiment [5], 100%.
